Several values for one entry are separate records, joined by “and”; a condition that tells them apart may be missing. Identical values can stand only once.
Key:
[1] = test system: T. cruzi strain HA trypomastigotes; conditions: ref Garcia et al. 2010; cited from earlier work
[2] = In vitro cytotoxicity in U-937 cells; assay type: cell-based; conditions: human, U-937 cells (non-infected)
Outline: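 Non-infected U-937 cells at 10^5 cells/mL were mixed 1:1 with compound solutions at 200, 50, 12.5 and 3.125 µg/mL, alongside benznidazole, and held 72 h at 37 °C. MTT was added for 3 h, then formazan was dissolved in isopropanol/SDS and read at 570 nm. Viability was expressed versus unexposed cells, mortality as 100 − %viability, and LC50 was obtained by probit analysis.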

[3] = test system: T. cruzi Talahuen strain intracellular amastigotes; assay: Anti-T. cruzi in vitro assay in intracellular amastigotes; assay type: cell-based, Trypanosoma cruzi; conditions: for SI (selectivity index = LC50/EC50): LC50 U-937 / EC50 T. cruzi; for antitrypanosomal activity class: classified by EC50 in μg/mL
[4] = test system: T. cruzi blood trypomastigotes (Talahuen strain); assay: In vivo therapeutic response in BALB/c mice infected with T. cruzi; parameters: species or system Mus musculus (BALB/c mice); conditions: at the end of treatment
Outline: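 BALB/c mice were inoculated intraperitoneally with 100 blood trypomastigotes of the Tulahuen β-gal strain taken from donor mice. From the first day of parasitaemia, seven groups (n = 6) were dosed orally at 100 mg/kg/day for 25 days with test compound, benznidazole or nothing. Parasitaemia per 0.1 mL blood was counted by hematocrit at TD0, TD25 and PTD30/60/90. Reduction was calculated per mouse against pre-treatment parasitaemia. Mice negative in all tests were scored cured.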

Compound	inhibition of the presence of the parasite [1] [%]	CC50 at 72 h [2]	SI (selectivity index = LC50/EC50) [3]	mice cured [4] [%]	parasitaemia status ([4]; 100 mg/kg/day)	antitrypanosomal activity class [3]
COc1cccc(/C=C/c2ccc3ccccc3n2)c1OC [(E)-2-(2,3-dimetoxystyryl) quinoline]	34.1	–	–	–	–	–
O=C(Cn1ccnc1[N+](=O)[O-])NCc1ccccc1 [Benznidazol (BZ), Benznidazol, reference compound]	–	> 200 µg/mL and 491 µM	8.7	100	negative	–
COc1cc(/C=C/c2ccc3cccc(OC(C)=O)c3n2)ccc1OC(C)=O [Compound 3h, (E)-2-(4-Acetoxy-3-methoxystyryl)quinolin-8-yl acetate]	–	5.9 µg/mL and 15.6 µM	0.2	–	–	moderate (Moderate activity: 25 μg/mL > EC50 < 50 μg/mL)
CC(=O)Oc1ccc(/C=C/c2ccc3cccc(OC(C)=O)c3n2)c(OC(C)=O)c1 [Compound 3g, (E)-4-(2-(8-Acetoxyquinolin-2-yl)vinyl)-1,3-phenylene diacetate]	–	6.9 µg/mL and 17.2 µM	–	–	–	moderate (Moderate activity: 25 μg/mL > EC50 < 50 μg/mL)

— article PMC8134988 (Heliyon, 2021)
